pIC50: −log10 of the molar value. Calls of active or inactive are those of the source. The calls are words filed in the database; no cut-off is given here.
Key:
Leishmania donovani [1] = assay: Antileishmanial activity against amastigote stage of Leishmania donovani MHOM/IN/80/Dd8 harboring luciferase gene infected in mouse J774 cells assessed as parasite growth inhibition at 50 uM incubated for 72 hrs by Steady-Glo reagent based luciferase assay; assay type: functional; details: for inhibition at 50 µM: MHOM/IN/80/Dd8, J774
In short: (§1)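 J774 murine macrophages, 4 × 10⁴ cells/well in RPMI with 10% FBS for 24 h, are infected for 24 h at 37 °C, 5% CO₂ with stationary-phase luciferase-transfected L. donovani Dd8 promastigotes at a 1:8 macrophage:parasite ratio. Compounds are dissolved in DMSO. Luminescence is read after Steady-Glo is added in PBS. IC₅₀ is taken from a four-parameter Hill nonlinear regression. Miltefosine is the reference.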

Leishmania donovani [2] = assay: Antileishmanial activity against log phase of Leishmania donovani MHOM/IN/80/Dd8 promastigotes assessed as reduction in cell viability at 50 uM incubated for 72 hrs by MTT assay; assay type: functional
In short: (§2)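 Log-phase luciferase-transfected L. donovani Dd8 promastigotes (M199 + 10% FBS, 24 °C) treated with compounds at 25 and 50 µM in DMSO, with 0.1% DMSO vehicle control. After 72 h, MTT added 4 h. Formazan dissolved in DMSO, read at 570 nm. Percent inhibition reported as mean ± SD of at least three independent experiments in replicate.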

Leishmania donovani [3] = assay: Antileishmanial activity against amastigote stage of Leishmania donovani MHOM/IN/80/Dd8 harboring luciferase gene infected in mouse J774 cells assessed as parasite growth inhibition at 25 uM incubated for 72 hrs by Steady-Glo reagent based luciferase assay; assay type: functional; details: for inhibition at 25 µM: MHOM/IN/80/Dd8, J774; in short: as §1
Leishmania donovani [4] = assay: Antileishmanial activity against log phase of Leishmania donovani MHOM/IN/80/Dd8 promastigotes assessed as reduction in cell viability at 25 uM incubated for 72 hrs by MTT assay; assay type: functional; in short: as §2
Leishmania donovani [5] = assay: Antileishmanial activity against amastigote stage of Leishmania donovani MHOM/IN/80/Dd8 harboring luciferase gene infected in mouse J774 cells assessed as parasite growth inhibition incubated for 72 hrs by Steady-Glo reagent based luciferase assay; assay type: functional, organism-based; details: MHOM/IN/80/Dd8, J774, 72 h; in short: as §1
Leishmania = assay: Antileishmanial activity against Leishmania; assay type: functional, organism-based
In short: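 Antiamastigote assay: J774 murine macrophages in RPMI + 10% FBS, infected 24 h at 37 °C, 5% CO2 with stationary-phase luciferase-transfected L. donovani Dd8 promastigotes (1:8 macrophage:parasite). Infectivity confirmed by Giemsa staining on parallel slides. Compounds then added and incubated 72 h. Read-out by luciferase luminescence. IC50 from four-parameter Hill nonlinear regression of the dose-response.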

Leishmania donovani [6] = assay: Antileishmanial activity against Leishmania donovani MHOM/IN/80/Dd8 infected in BALB/c mouse assessed as reduction in intracellular amastigote burden in liver at 50 mg/kg, ip for 5 days and measured at 1 week post-treatment by Giemsa staining based assay relative to control; assay type: functional; details: time 12.0 day
In short: (§3)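 Female BALB/c mice (20–25 g), 5/group, infected iv with 2 × 10^7 stationary-phase L. donovani promastigotes. Infection confirmed at 2 wk, then 50 mg/kg ip daily for 5 consecutive days. Vehicle was 5% DMSO. Sacrificed day 7 post-treatment. Giemsa-stained liver/spleen impression smears counted as amastigotes/1000 nucleated cells, expressed as LDU (amastigotes per nucleated cell × organ weight in mg), compared with untreated infected controls.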

Leishmania donovani [7] = assay: Antileishmanial activity against amastigote stage of Leishmania donovani MHOM/IN/80/Dd8 harboring luciferase gene infected in mouse J774 cells assessed as parasite growth inhibition by Giemsa staining based analysis; assay type: functional, organism-based; details: time 12-72 hrs, TDE = time-dependent effect
In short: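 J774 macrophages are infected for 24 h with stationary-phase luciferase-transfected Dd8 promastigotes at a 1:8 ratio in chamber slides. After compound treatment, cells are fixed and Giemsa-stained, and intracellular amastigotes are counted by microscopy.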

Leishmania donovani [8] = assay: Antileishmanial activity against amastigote stage of Leishmania donovani MHOM/IN/80/Dd8 harboring luciferase gene infected in mouse J774 cells assessed as parasite killing incubated for 72 hrs by Steady-Glo reagent based luciferase assay; assay type: functional, organism-based; details: dose 3.12-50 µM; in short: as §1
[9] = Cytotoxicity against mouse J774 cells assessed as reduction in cell viability incubated for 72 hrs by MTT assay; assay type: cell-based
In short: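 J774 macrophages seeded at 1 × 10^5 cells/well overnight, then exposed to graded concentrations (7.81–500 µM) for 72 h at 37 °C, 5% CO2. MTT (5 mg/mL) added for 2 h, formazan solubilized in DMSO and read at 570 nm. CC50 taken as 50% viability loss relative to untreated cells.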

Leishmania donovani [10] = assay: Antileishmanial activity against amastigote stage of Leishmania donovani MHOM/IN/80/Dd8 harboring luciferase gene infected in mouse J774 cells assessed as parasite killing at 50 to 100 uM incubated for 72 hrs by Steady-Glo reagent based luciferase assay; assay type: functional; details: dose 50-100 µM; in short: as §1
Leishmania donovani [11] = assay: Antileishmanial activity against Leishmania donovani MHOM/IN/80/Dd8 infected in BALB/c mouse assessed as reduction in intracellular amastigote burden in spleen at 50 mg/kg, ip for 5 days and measured at 1 week post-treatment by Giemsa staining based assay relative to control; assay type: functional; details: time 12.0 day; in short: as §3
Leishmania donovani [12] = assay: Antileishmanial activity against log phase of Leishmania donovani MHOM/IN/80/Dd8 promastigotes assessed as reduction in cell viability by MTT assay; assay type: functional, organism-based; details: time 12-72 hrs, TDE = time-dependent effect
Leishmania donovani [13] = assay: Induction of mitochondrial membrane potential dysfunction in Leishmania donovani MHOM/IN/80/Dd8 promastigotes assessed as cells with mitochondrial depolarization at 50 uM incubated for 72 hrs by JC1 staining based flow cytometry (reference value: 3.63%); assay type: functional
Splenocyte [14] = assay: Immunomodulatory activity in BALB/c mouse infected with Leishmania donovani amastigotes assessed as decrease in TGF-beta level in splenocytes supernatants at 25 mg/kg, po for 5 days; assay type: functional, organism-based; details: time 5.0 day
Splenocyte [15] = assay: Immunomodulatory activity in BALB/c mouse infected with Leishmania donovani amastigotes assessed as increase in IL-12 level in splenocytes supernatants at 25 mg/kg, po for 5 days; assay type: functional, organism-based; details: time 5.0 day
Splenocyte [16] = assay: Immunomodulatory activity in BALB/c mouse infected with Leishmania donovani amastigotes assessed as increase in IFN-gamma level in splenocytes supernatants at 25 mg/kg, po for 5 days; assay type: functional, organism-based; details: time 5.0 day
Leishmania donovani [17] = assay: Antileishmanial activity against Leishmania donovani MHOM/IN/80/Dd8 infected in BALB/c mouse assessed as reduction in organ intracellular amastigote burden at 25 mg/kg, po for 5 days and measured at 1 week post-treatment by Giemsa staining based assay relative to control; assay type: functional; details: MHOM/IN/80/Dd8, po, 288 h, time 12 day
In short: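 Female BALB/c mice (20–25 g), 5/group, infected iv with 2 × 10^7 stationary-phase L. donovani promastigotes. Reference drug given orally at 25 mg/kg daily for 5 consecutive days. Sacrificed day 7 post-treatment. Liver and spleen impression smears fixed in methanol, stained with 30% Giemsa for 2 h. Amastigotes/1000 nucleated cells counted and expressed as LDU.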

Splenocyte [18] = assay: Immunomodulatory activity in BALB/c mouse infected with Leishmania donovani amastigotes assessed as decrease in IL-10 level in splenocytes supernatants at 25 mg/kg, po for 5 days; assay type: functional, organism-based; details: time 5.0 day
Leishmania donovani [19] = assay: Antileishmanial activity against Leishmania donovani promastigotes assessed as parasite growth inhibition incubated for 72 hrs by Alamar Blue assay; assay type: functional, organism-based

| SMILES | inhibition at 50 µM (Leishmania donovani [1]) [%] | inhibition at 25 µM (Leishmania donovani [3]) [%] | inhibition at 50 µM (Leishmania donovani [2]) [%] | inhibition at 25 µM (Leishmania donovani [4]) [%] | also measured |
| --- | --- | --- | --- | --- | --- |
| N#Cc1c2c(c3c(c1N1CCN(c4ccccc4O)CC1)Cc1ccccc1-3)CSC2 | 57.3 | 45.5 |  |  | inhibition (Leishmania donovani [2]): inactive; inhibition (Leishmania donovani [4]): inactive |
| N#Cc1c(N2CCN(c3ccccc3Cl)CC2)cc(-c2ccc(Br)cc2)oc1=O | 68.5 | 60.5 | 66.5 | 57.9 |  |
| N#Cc1c(N2CCN(c3ccccc3O)CC2)cc(-c2ccc(Br)s2)oc1=O | 85.1 | 74.8 | 88.1 | 52.1 | pIC50 (Leishmania donovani [5]): 4.89 |
| CCn1nc2cc(N/C(C)=C3/C(=O)C=C(C)OC3=O)ccc2c1Cl |  |  |  |  | pIC50 (Leishmania): 5.61 |
| N#Cc1c(N2CCN(c3ccccc3O)CC2)cc(-c2cccc3ccccc23)oc1=O | 80.8 | 71.4 | 78.6 | 77.3 | pIC50 (Leishmania donovani [5]): 4.89 |
| N#Cc1c(N2CCN(c3ccccc3O)CC2)c2c(oc1=O)-c1ccccc1C2 | 60 | 37.8 | 82.2 | 14.2 |  |
| N#Cc1c(N2CCN(c3cccc(Cl)c3)CC2)cc(-c2ccccc2)oc1=O | 72.1 | 47.4 | 57.3 | 44 |  |
| N#Cc1c(N2CCN(c3ccccc3Cl)CC2)cc(-c2ccccc2)oc1=O | 73.7 | 49.2 | 72.9 | 46.9 |  |
| N#Cc1c(N2CCN(c3ccccc3O)CC2)cc(-c2cccs2)oc1=O | 89.3 | 84.7 | 90.2 | 81.3 | Activity (Leishmania donovani [6]): Active; Activity (Leishmania donovani [7]): Tde; Activity (Leishmania donovani [8]): Dose-Dependent Effect; CC50 at 72 h [9]: 311 µM; Activity (Leishmania donovani [10]): >89%; pIC50 (Leishmania donovani [5]): 4.82; Activity (Leishmania donovani [11]): Active; Activity (Leishmania donovani [12]): Tde |
| N#Cc1c(N2CCN(c3ccccc3O)CC2)cc(-c2ccccc2)c2c1CSC2 |  |  | 87.8 | 82.1 | inhibition (Leishmania donovani [1]): inactive; inhibition (Leishmania donovani [3]): inactive |
| N#CC(C#N)=NNc1cccc(Cl)c1 [CARBONYL CYANIDE M-CHLOROPHENYLHYDRAZONE] |  |  |  |  | Activity (Leishmania donovani [13]): 95.6% |
| CCCCCCCCCCCCCCCCOP(=O)([O-])OCC[N+](C)(C)C [MILTEFOSINE] | 95.3 | 91.2 | 99.7 | 99.4 | Activity (Splenocyte [14]): Active; Activity (Splenocyte [15]): Active; Activity (Splenocyte [16]): Active; pIC50 (Leishmania donovani [5]): 4.89; inhibition in vivo at 25 mg/kg (Leishmania donovani [17]): > 97%; Activity (Splenocyte [18]): Active |
| N#Cc1c(N2CCN(c3ccccc3O)CC2)cc(-c2ccc(Cl)cc2)oc1=O |  |  | 25 |  | inhibition (Leishmania donovani [1]): inactive; inhibition (Leishmania donovani [3]): inactive; inhibition (Leishmania donovani [4]): inactive |
| COc1ccc(-c2cc(N3CCN(c4ccccc4O)CC3)c(C#N)c(=O)o2)cc1 | 84.4 | 51.8 | 86.3 | 78.3 | pIC50 (Leishmania donovani [5]): 4.89 |
| N#Cc1c(N2CCN(c3ccccc3O)CC2)cc(-c2ccc(Br)cc2)c2c1CCSC2 | 83.3 | 71 | 33.3 |  | inhibition (Leishmania donovani [4]): inactive |
| N#Cc1c(N2CCN(c3ccccc3O)CC2)cc(-c2ccc(Br)cc2)oc1=O | 35.1 | 14.5 |  |  | inhibition (Leishmania donovani [2]): inactive; inhibition (Leishmania donovani [4]): inactive |
| Cc1ccc(-c2cc(N3CCN(c4ccccc4O)CC3)c(C#N)c(=O)o2)cc1 | 83.2 | 77.3 | 72.8 | 54.7 | pIC50 (Leishmania donovani [5]): 4.89 |
| COc1ccc(-c2cc(N3CCN(c4ccccc4Cl)CC3)c(C#N)c(=O)o2)cc1 | 62.5 | 51 | 69.2 | 60.3 |  |
| N#Cc1c(N2CCN(c3ccccc3O)CC2)cc(-c2cccs2)c2c1CCSC2 | 72.6 | 65 |  |  | inhibition (Leishmania donovani [2]): inactive; inhibition (Leishmania donovani [4]): inactive |
| c1ccc2[nH]c(-c3ccc(N4CCN(c5ccc(-c6nc7ccccc7[nH]6)cc5)CC4)cc3)nc2c1 |  |  |  |  | pIC50 (Leishmania donovani [19]): 6.39 |
| COc1ccccc1N1CCN(c2cc(-c3cccs3)oc(=O)c2C#N)CC1 | 71.2 | 52.2 | 62.2 | 48.1 |  |
| N#Cc1c(N2CCN(c3ccccc3O)CC2)c2c(oc1=O)-c1ccccc1CC2 | 64.8 | 37.8 | 81.3 | 35.9 |  |
| COc1ccccc1N1CCN(c2cc(-c3ccc(Br)cc3)oc(=O)c2C#N)CC1 | 58.3 | 43.3 | 61.2 | 56.6 |  |
| N#Cc1c(N2CCN(c3ccccc3Cl)CC2)cc(-c2ccc(Cl)cc2)oc1=O | 71 | 73.1 | 58.3 | 55.2 |  |
| N#Cc1c(N2CCN(c3ccccc3O)CC2)cc(-c2cccs2)c2c1CSC2 | 79.3 | 60.1 | 4.8 |  | inhibition (Leishmania donovani [4]): inactive |
